This note sets out measurements from ChEMBL document CHEMBL4382258, “Design and Optimization of Sulfone Pyrrolidine Sulfonamide Antagonists of Transient Receptor Potential Vanilloid-4 with in Vivo Activity in a Pulmonary Edema Model” (J Med Chem, 2018).

Bounds are passed on as bounds.

Data set [1] is described as follows: Clearance in Sprague-Dawley rat at 1 mg/kg, iv administered as 30 mins infusion by LC/MS/MS analysis. It counts as ADME, organism-based. To be noted: in vivo.
A short description of data set [2]: Clearance adjusted for unbound fraction in Sprague-Dawley rat at 1 mg/kg, iv administered as 30 mins infusion by LC/MS/MS analysis. The format is ADME, organism-based. Conditions: in vivo, 0.5 h.
In data set [3] the target is Transient receptor potential cation channel subfamily V member 1 (Homo sapiens, UniProt Q8NER1). Briefly: Antagonist activity at TRPV1 (unknown origin).
Chain of Transient receptor potential cation channel subfamily V member 1 (Q8NER1 whole entry): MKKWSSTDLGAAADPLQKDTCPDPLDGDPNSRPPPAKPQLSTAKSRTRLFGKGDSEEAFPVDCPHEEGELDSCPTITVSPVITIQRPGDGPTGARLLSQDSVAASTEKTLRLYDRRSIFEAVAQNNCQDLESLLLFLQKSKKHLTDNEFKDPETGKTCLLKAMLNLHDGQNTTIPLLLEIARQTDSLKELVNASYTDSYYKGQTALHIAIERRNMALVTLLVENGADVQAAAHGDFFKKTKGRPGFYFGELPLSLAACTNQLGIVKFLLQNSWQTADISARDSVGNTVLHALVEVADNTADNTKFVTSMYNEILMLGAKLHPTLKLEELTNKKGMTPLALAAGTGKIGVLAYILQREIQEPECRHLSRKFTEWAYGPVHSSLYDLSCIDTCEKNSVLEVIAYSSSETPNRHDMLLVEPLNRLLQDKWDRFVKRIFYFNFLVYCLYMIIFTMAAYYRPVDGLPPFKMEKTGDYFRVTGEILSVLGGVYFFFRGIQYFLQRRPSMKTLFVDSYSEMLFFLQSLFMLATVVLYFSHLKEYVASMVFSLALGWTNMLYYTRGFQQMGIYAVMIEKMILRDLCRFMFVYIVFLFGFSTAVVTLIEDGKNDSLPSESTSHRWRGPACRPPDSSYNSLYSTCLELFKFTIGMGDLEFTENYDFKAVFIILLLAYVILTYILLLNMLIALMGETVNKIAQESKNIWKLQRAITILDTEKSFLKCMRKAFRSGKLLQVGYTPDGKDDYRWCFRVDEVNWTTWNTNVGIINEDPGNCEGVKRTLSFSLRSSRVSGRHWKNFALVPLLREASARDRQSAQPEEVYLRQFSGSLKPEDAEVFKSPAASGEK
Data set [4] deals with Transient receptor potential cation channel subfamily A member 1 (Homo sapiens, UniProt O75762). Briefly: Antagonist activity at TRPA1 (unknown origin).
Chain of Transient receptor potential cation channel subfamily A member 1 (O75762 whole entry): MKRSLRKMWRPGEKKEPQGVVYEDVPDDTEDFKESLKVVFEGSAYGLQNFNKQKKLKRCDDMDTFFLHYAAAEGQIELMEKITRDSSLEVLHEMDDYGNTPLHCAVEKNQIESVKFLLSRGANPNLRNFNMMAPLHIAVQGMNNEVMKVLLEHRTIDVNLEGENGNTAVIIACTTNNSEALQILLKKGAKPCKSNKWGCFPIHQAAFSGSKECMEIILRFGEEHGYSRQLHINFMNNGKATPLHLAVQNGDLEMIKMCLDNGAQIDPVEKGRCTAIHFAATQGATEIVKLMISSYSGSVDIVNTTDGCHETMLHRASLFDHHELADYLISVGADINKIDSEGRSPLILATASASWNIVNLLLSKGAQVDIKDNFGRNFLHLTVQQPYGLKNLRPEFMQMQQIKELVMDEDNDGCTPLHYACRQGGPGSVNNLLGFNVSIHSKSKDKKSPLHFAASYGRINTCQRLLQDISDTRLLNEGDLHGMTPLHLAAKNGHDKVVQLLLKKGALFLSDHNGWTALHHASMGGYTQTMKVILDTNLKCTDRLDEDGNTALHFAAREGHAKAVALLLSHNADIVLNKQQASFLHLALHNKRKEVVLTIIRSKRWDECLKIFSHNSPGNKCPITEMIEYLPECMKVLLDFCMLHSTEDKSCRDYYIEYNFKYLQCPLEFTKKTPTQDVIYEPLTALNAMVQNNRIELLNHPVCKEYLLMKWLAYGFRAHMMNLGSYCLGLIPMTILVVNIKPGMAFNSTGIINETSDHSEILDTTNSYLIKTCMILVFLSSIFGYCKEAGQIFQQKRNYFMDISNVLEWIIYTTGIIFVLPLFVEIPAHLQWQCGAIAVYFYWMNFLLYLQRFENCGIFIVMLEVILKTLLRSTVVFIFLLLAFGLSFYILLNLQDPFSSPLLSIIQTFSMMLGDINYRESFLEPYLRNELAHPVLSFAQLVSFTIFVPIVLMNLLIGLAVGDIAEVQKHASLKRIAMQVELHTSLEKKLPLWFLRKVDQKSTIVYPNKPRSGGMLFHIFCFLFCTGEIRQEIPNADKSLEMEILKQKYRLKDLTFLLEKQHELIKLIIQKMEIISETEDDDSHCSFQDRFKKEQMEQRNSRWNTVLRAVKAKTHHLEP
Data set [5] can be described thus: MRT in Sprague-Dawley rat at 1 mg/kg, iv or 2 mg/kg, po by LC/MS/MS analysis. It counts as ADME, organism-based. To be noted: in vivo.
In data set [6] the target is Transient receptor potential cation channel subfamily M member 8 (Homo sapiens, UniProt Q7Z2W7). Briefly: Antagonist activity at TRPM8 (unknown origin).
Chain of Transient receptor potential cation channel subfamily M member 8 (Q7Z2W7 whole entry): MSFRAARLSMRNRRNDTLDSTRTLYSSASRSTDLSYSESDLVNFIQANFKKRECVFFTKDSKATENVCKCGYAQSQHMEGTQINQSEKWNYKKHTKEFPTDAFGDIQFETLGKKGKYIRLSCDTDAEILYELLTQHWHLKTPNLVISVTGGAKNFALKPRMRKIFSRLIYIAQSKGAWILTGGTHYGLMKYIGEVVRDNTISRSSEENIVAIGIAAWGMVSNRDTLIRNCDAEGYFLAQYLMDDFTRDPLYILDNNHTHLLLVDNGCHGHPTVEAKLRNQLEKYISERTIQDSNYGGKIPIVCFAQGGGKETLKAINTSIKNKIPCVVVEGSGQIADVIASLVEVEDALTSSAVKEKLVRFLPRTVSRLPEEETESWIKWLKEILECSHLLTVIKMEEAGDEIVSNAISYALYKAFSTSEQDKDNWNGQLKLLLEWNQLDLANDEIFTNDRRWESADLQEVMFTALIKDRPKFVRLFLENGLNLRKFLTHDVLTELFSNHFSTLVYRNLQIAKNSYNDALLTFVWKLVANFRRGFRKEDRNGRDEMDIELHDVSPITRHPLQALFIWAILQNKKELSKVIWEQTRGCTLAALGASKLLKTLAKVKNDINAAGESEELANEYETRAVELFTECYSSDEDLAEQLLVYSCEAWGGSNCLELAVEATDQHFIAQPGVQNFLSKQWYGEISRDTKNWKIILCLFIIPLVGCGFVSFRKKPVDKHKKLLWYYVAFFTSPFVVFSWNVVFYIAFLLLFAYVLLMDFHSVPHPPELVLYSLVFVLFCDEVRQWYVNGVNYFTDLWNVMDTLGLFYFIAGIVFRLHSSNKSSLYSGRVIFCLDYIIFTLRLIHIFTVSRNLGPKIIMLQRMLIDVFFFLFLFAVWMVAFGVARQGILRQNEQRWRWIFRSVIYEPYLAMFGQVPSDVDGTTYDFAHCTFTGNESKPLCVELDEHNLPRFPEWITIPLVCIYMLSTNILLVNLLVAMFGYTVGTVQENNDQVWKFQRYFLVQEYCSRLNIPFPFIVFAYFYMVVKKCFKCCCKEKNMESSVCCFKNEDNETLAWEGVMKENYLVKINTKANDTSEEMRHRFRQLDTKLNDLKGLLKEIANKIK
The nature of data set [7]: Dose normalized AUC (0 to t) in dog at 0.9 mg/kg, po. The format is ADME, organism-based, Canis lupus familiaris. Conditions: in vivo.
Data set [8] is described as follows: Fraction unbound in Sprague-Dawley rat heart failure-induced pulmonary edema model at 0.02 to 0.21 ug/kg, iv bolus loading dose followed by 0.3 to 2.3 ug/kg/min, iv continuous infusion dose for 60 mins. To be noted: in vivo. The format is ADME, organism-based.
A short description of data set [9]: Volume of distribution at steady state in Sprague-Dawley rat at 1 mg/kg, iv or 2 mg/kg, po by LC/MS/MS analysis. It counts as ADME, organism-based. Conditions: in vivo, read-out: Vdss.
Data set [10] addresses Transient receptor potential cation channel subfamily V member 4 (Homo sapiens, UniProt Q9HBA0). The experiment in a line: Antagonist activity at human TRPV4 expressed in BHK/AC9 cells assessed as inhibition of GSK634775-induced […] pre-incubated for 10 mins followed by agonist addition by Fluo-4-AM dye-based FLIPR assay. The format is cell-based.
The test system of data set [11] is Rattus norvegicus. The experiment in a line: Reversal of heart failure-induced pulmonary edema in Sprague-Dawley rat assessed as inhibition of GSK1016790A-induced increase in lung wet weight to body weight ratio at 0.02 to 0.21 ug/kg, iv bolus loading dose followed by 0.3 to 2.3 ug/kg/min, iv continuous infusion dose for 60 mins prior to agonist administration. The format is functional, organism-based. The essentials:
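Rats given vehicle or antagonist by i.v. infusion, then agonist GSK1016790A i.v. at 10 µg/kg/min for 10 min (100 µg/kg total). Edema scored as wet lung weight/body weight ratio against naïve animals; inhibition computed from the agonist response; mean ± SEM.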

Chain of Transient receptor potential cation channel subfamily V member 4 (Q9HBA0 whole entry, the tested form may be a part): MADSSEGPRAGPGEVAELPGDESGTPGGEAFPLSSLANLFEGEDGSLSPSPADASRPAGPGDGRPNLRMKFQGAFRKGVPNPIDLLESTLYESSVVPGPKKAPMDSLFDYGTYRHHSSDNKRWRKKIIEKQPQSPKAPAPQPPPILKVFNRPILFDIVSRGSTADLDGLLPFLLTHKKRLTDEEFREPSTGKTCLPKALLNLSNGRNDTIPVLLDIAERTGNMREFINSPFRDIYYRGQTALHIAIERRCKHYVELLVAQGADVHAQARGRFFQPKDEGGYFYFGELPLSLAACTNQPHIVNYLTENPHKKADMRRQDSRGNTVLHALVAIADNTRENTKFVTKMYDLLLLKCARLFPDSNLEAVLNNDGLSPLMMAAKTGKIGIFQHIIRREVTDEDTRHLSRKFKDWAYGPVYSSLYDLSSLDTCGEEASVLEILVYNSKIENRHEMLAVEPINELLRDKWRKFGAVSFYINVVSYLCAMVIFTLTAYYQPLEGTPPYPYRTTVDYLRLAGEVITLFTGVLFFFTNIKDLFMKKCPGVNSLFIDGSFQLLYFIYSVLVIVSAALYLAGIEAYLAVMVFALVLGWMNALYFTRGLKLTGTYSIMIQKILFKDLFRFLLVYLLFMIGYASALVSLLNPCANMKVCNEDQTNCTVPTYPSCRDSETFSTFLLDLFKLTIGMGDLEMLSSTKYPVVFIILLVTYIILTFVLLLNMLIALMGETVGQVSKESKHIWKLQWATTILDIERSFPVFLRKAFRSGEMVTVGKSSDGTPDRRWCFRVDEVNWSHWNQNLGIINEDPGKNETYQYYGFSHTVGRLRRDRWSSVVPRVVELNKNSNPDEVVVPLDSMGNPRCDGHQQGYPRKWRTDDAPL

Take `N#Cc1ccc(S(=O)(=O)N2C[C@H](S(=O)(=O)c3ccc(Cl)cc3)[C@](O)(CO)C2)c(Cl)c1`: the clearance (in general, a measure of how efficiently the substance is removed, as volume per time) in data set [1] came to 49 mL/min/kg. This molecule also showed a CL free in [2] of 12 mL/min/kg. Also, the IC50 – broadly, the point on the concentration scale where inhibition reaches its midpoint – is more than 30000 nM in [3]; more than 30000 nM in [4]; more than 30000 nM in [6]; 3.2 nM in data set [10]; 33 nM in data set [11] (Rattus norvegicus, Sprague-Dawley). For the same molecule, the mean residence time MRT – broadly, a mean duration of stay, worked out from the concentration-time curve – in data set [5] is 1.6 h. In addition, the AUCt/dose in data set [7] was 2.9 kg·h/L. Moreover, the fraction unbound (in general, the share of the substance not bound to proteins or other matrix) at 1 h in [8] came to 0.042. Also, the Vd in data set [9] worked out at 4.5 L/kg. The fIC50 in [11] worked out at 0.3 nM.
